Measurements from different studies.
Protocols differ between the studies behind these lines.
Target: 5-hydroxytryptamine receptor 2B (HTR2B, Homo sapiens, UniProt P41595)

Compound | read-out | mode | technique | concentration | quantity | result
CC(C)N1CCC[C@H]1CNC(=O)c1cn(C2CCCC2)c(=O)c2c1c1ccccc1n2C | ligand displacement | – | radioligand | 10 µM | inhibition | 41%
COCCN(CCOC)C(=O)[C@@]12C[C@@H]1[C@@H](n1cnc3c(N)nc(Cl)nc31)[C@H](O)[C@@H]2O | ligand displacement | – | radioligand | 10 µM | inhibition | 36%
C[C@H](C(=O)N[C@H]1COc2ccccc2[C@@H]1S(C)(=O)=O)c1ccc(F)cc1 | ligand displacement | – | – | 10 µM | inhibition | -9%
COc1cc2c3c(c1OC)-c1cc4c(cc1CC3N(C)CC2)OCO4 (racemic) | ligand displacement | – | radioligand | 10 µM | inhibition | 92.8%
CC(Cc1ccccc1)NCCn1cnc2c1c(=O)n(C)c(=O)n2C (centres unmarked) | ligand displacement | – | radioligand | 10 µM | inhibition | 23%
c1ccc(C(NCCNC(c2ccccc2)c2ccccc2)c2ccccc2)cc1 | ligand displacement | – | – | 10 µM | inhibition | 79%
Cn1cncc1[C@@](O)(COc1ccc(C#N)cc1-c1ccc(OC(F)(F)F)cc1)c1ccc(C#N)cc1 | ligand displacement | – | – | 10 µM | inhibition | 18.6%
Clc1ccc2c(C3CCN(CCc4c[nH]c5ccccc45)CC3)c[nH]c2c1 | ligand displacement | – | radioligand | 10 µM | inhibition | 100%
COCc1c(-c2cc3cc(C)cc(OC)c3s2)c2c(N)ncnn2c1CN1CCNC(=O)C1 | ligand displacement | – | radioligand | 10 µM | inhibition | 84%
CCOc1ccccc1NC(=O)c1ccccc1NS(=O)(=O)C1CC1 | ligand displacement | – | radioligand | 10 µM | inhibition | 63%
CCC(N)Cc1cc(OC)c(COC)cc1OC (centres unmarked) | G protein activation | agonist | BRET | – | Emax | 43%
N#CC1(c2ccccn2)CCN(Cc2cc(C(=O)O)c(=O)n3ccccc23)CC1 | ligand displacement | – | – | 10 µM | inhibition | 3.23%
Nc1ncc(-c2nc(N3CCOCC3)nc(N3CCOCC3)n2)c(C(F)F)n1 | cell-free assay | – | radioligand | 10 µM | remaining signal | 94.1%
CCN(CC)CCCC[C@H](NC(=O)[C@H](CC(C)C)NC(=O)[C@H](C)NC(=O)[C@H](Cc1ccccc1)NC(=O)c1ccc(C(C)(C)C)cc1)C(=O)N[C@@H](CO)C(=O)OC | ligand displacement | – | radioligand | 10 µM | inhibition | 7%
